Measurements: ChEMBL document CHEMBL1212759, “Antifungal activity of colistin against mucorales species in vitro and in a murine model of Rhizopus oryzae pulmonary infection” (Antimicrob Agents Chemother, 2010)
Calls of active or inactive are those of the source. The calls are words filed in the database; no cut-off is given here.

Key:
Mucor circinelloides [1] = assay: Ratio of MFC to MIC for Mucor circinelloides isolate 4480 after 24 hrs in RMPI 1640 medium by broth microdilution method; format: functional, organism-based
Method in brief: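 RPMI 1640 microdilution with colistin at 64 to 0.06 μg/ml and spores at 0.5 × 10^4 to 4 × 10^4 cells/ml, incubated 24 h at 37°C. MIC was read visually as 100% inhibition. For MFC, 20 μl from clear wells and from the last growth well were subcultured onto YAG. MFC was the lowest concentration giving fewer than three colonies at 24 h (≥99.9% killing). The line reports the MFC/MIC ratio.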

[2] = test system: Cunninghamella bertholletiae; assay: Antimicrobial activity against Cunninghamella bertholletiae isolate 6694 after 24 hrs in RMPI 1640 medium by broth microdilution method; format: functional, organism-based
Method in brief: (§1)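 Colistin was serially diluted from 64 to 0.06 μg/ml in RPMI 1640 with glucamine and without bicarbonate. Fresh spores from 48–72 h YAG plates were added at 0.5 × 10^4 to 4 × 10^4 cells/ml. Plates were incubated 24 h at 37°C. MIC was read visually as the lowest concentration giving 100% growth inhibition.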

[3] = test system: Cunninghamella bertholletiae; assay: Antimicrobial activity against Cunninghamella bertholletiae isolate 6733 after 24 hrs in RMPI 1640 medium by broth microdilution method; format: functional, organism-based; method in brief: as §1
Mucor circinelloides [4] = assay: Antimicrobial activity against Mucor circinelloides isolate 4030 after 24 hrs in RMPI 1640 medium by broth microdilution method; format: functional, organism-based; method in brief: as §1
Rhizopus arrhizus [5] = assay: Antimicrobial activity against Rhizopus oryzae isolate 4549 after 24 hrs in RMPI 1640 medium by broth microdilution method; format: functional, organism-based; method in brief: as §1
Rhizopus arrhizus [6] = assay: Antimicrobial activity against Rhizopus oryzae isolate 3140 after 24 hrs in RMPI 1640 medium by broth microdilution method; format: functional, organism-based; method in brief: as §1
Rhizopus arrhizus [7] = assay: Antimicrobial activity against Rhizopus oryzae isolate 4153 after 24 hrs in RMPI 1640 medium by broth microdilution method; format: functional, organism-based; method in brief: as §1
Rhizopus homothallicus = assay: Antimicrobial activity against Rhizopus homothallicus isolate 5790 after 24 hrs in RMPI 1640 medium by broth microdilution method; format: functional; method in brief: as §1
Rhizopus arrhizus [8] = assay: Antimicrobial activity against Rhizopus oryzae isolate 5799 after 24 hrs in RMPI 1640 medium by broth microdilution method; format: functional, organism-based; method in brief: as §1
Rhizopus arrhizus [9] = assay: Antimicrobial activity against Rhizopus oryzae isolate 5496 after 24 hrs in RMPI 1640 medium by broth microdilution method; format: functional, organism-based; method in brief: as §1
Rhizopus [10] = assay: Antimicrobial activity against […] isolate 6254 after 24 hrs in RMPI 1640 medium by broth microdilution method; format: functional, organism-based; method in brief: as §1
[11] = test system: Cunninghamella bertholletiae; assay: Antimicrobial activity against Cunninghamella bertholletiae isolate 6694 after 24 hrs in yeast nitrogen base complete medium by broth microdilution method; format: functional, organism-based
Method in brief: (§2)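 Broth microdilution in YNB complete medium with colistin at 128 to 0.12 μg/ml. Freshly collected spores were inoculated at 0.5 × 10^4 to 4 × 10^4 cells/ml and incubated 24 h at 37°C. MIC was read visually as the lowest concentration with complete (100%) growth inhibition.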

[12] = test system: Cunninghamella bertholletiae; assay: Antimicrobial activity against Cunninghamella bertholletiae isolate 6733 after 24 hrs in yeast nitrogen base complete medium by broth microdilution method; format: functional, organism-based; method in brief: as §2
Mucor circinelloides [13] = assay: Antimicrobial activity against Mucor circinelloides isolate 5904 after 24 hrs in yeast nitrogen base complete medium by broth microdilution method; format: functional, organism-based; method in brief: as §2
Rhizopus arrhizus [14] = assay: Antimicrobial activity against Rhizopus oryzae isolate 4549 after 24 hrs in yeast nitrogen base complete medium by broth microdilution method; format: functional, organism-based; method in brief: as §2
Rhizopus arrhizus [15] = assay: Antimicrobial activity against Rhizopus oryzae isolate 3140 after 24 hrs in yeast nitrogen base complete medium by broth microdilution method; format: functional, organism-based; method in brief: as §2
Rhizopus arrhizus [16] = assay: Antimicrobial activity against Rhizopus oryzae isolate 4153 after 24 hrs in yeast nitrogen base complete medium by broth microdilution method; format: functional, organism-based; method in brief: as §2
Rhizopus arrhizus [17] = assay: Antimicrobial activity against Rhizopus oryzae isolate 5799 after 24 hrs in yeast nitrogen base complete medium by broth microdilution method; format: functional, organism-based
Method in brief: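 Microdilution was done in yeast nitrogen base complete medium, with colistin serially diluted 128 to 0.12 μg/ml. Spores were harvested from YAG plates (48–72 h, 37°C), washed, filtered and counted, then added at 0.5 × 10^4 to 4 × 10^4 cells/ml. After 24 h at 37°C, MIC was taken visually as the lowest concentration with complete growth inhibition.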

Rhizopus arrhizus [18] = assay: Antimicrobial activity against Rhizopus oryzae isolate 5496 after 24 hrs in yeast nitrogen base complete medium by broth microdilution method; format: functional, organism-based; method in brief: as §2
Rhizopus [19] = assay: Antimicrobial activity against […] isolate 6254 after 24 hrs in yeast nitrogen base complete medium by broth microdilution method; format: functional, organism-based; method in brief: as §2
Rhizopus arrhizus [20] = assay: Antimicrobial activity against Rhizopus oryzae at 8 ug/disk after 24 hrs by disk diffusion method; format: functional, organism-based
Method in brief: (§3)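 Paper disks loaded with 8, 16 or 32 μg colistin were placed on agar plates inoculated with 200 μl of a 10^6 cells/ml R. oryzae spore suspension. After 24 h at 37°C, the diameter of the inhibition zone was measured.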

Rhizopus arrhizus [21] = assay: Antimicrobial activity against Rhizopus oryzae at 16 ug/disk after 24 hrs by disk diffusion method; format: functional, organism-based; method in brief: as §3
Rhizopus arrhizus [22] = assay: Antimicrobial activity against Rhizopus oryzae assessed as reduction in hyphal viability at 8 ug/ml up to 6 hrs by XTT assay; format: functional, organism-based
Method in brief: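 R. oryzae mycelia were shaken at 37°C in RPMI 1640 with colistin, amphotericin B or both; drug-free RPMI served as control. At 0, 2, 6 and 24 h, pellets received XTT (1 mg) plus menadione (0.17 mg) in 1 ml PBS for 1 h at 37°C, then OD405 was read. Viability is drug OD405 divided by control OD405; at least three experiments.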

Rhizopus arrhizus [23] = assay: Antimicrobial activity against Rhizopus oryzae assessed as plasma membrane disruption-related ATP release at 8 ug/ml after 5 mins by Cell Titer-Glo luminescent assay; format: functional, organism-based
Method in brief: (§4)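 Spores at 10^7 cells/ml in RPMI 1640 were germinated about 6 h at 37°C. Germlings were resuspended in RPMI with colistin at 8 or 32 μg/ml, or drug-free, and shaken at 37°C. Supernatants taken at 5, 30, 60 and 90 min were assayed for released ATP by CellTiter-Glo luminescence.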

Rhizopus arrhizus [24] = assay: Antimicrobial activity against Rhizopus oryzae assessed as plasma membrane disruption-related ATP release at 32 ug/ml after 5 mins by Cell Titer-Glo luminescent assay; format: functional, organism-based; method in brief: as §4
Rhizopus arrhizus [25] = assay: Antimicrobial activity against Rhizopus oryzae assessed as vacuolar and plasma membrane damage at 32 ug/ml by FM4-64 staining; format: functional, organism-based
Method in brief: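 Germlings at 5 × 10^6/ml were loaded with 5 μM FM4-64 in RPMI 1640 for 30 min at 30°C in the dark. After washing in PBS, they were exposed to colistin at the MIC and MFC, or drug-free RPMI, for 60 min at 37°C. Membranes were viewed by fluorescence microscopy with a rhodamine filter.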

- MIC [2]: 16 µg/mL
- MIC [3]: 32 µg/mL
- MIC (Mucor circinelloides [4]): 16 µg/mL
- MIC (Rhizopus arrhizus [5]): 32 µg/mL
- MIC (Rhizopus arrhizus [6]): 16 µg/mL
- MIC (Rhizopus arrhizus [7]): 16 µg/mL
- MIC (Rhizopus homothallicus): 16 µg/mL
- MIC (Rhizopus arrhizus [8]): 8 µg/mL
- MIC (Rhizopus arrhizus [9]): 16 µg/mL
- MIC (Rhizopus [10]): 16 µg/mL
- MIC [11]: 128 µg/mL
- MIC [12]: 128 µg/mL
- MIC (Mucor circinelloides [13]): 128 µg/mL
- MIC (Rhizopus arrhizus [14]): 128 µg/mL
- MIC (Rhizopus arrhizus [15]): 128 µg/mL
- MIC (Rhizopus arrhizus [16]): 128 µg/mL
- MIC (Rhizopus arrhizus [17]): 128 µg/mL
- MIC (Rhizopus arrhizus [18]): 128 µg/mL
- MIC (Rhizopus [19]): 128 µg/mL
Sequence: COLISTIN
- Ratio (Mucor circinelloides [1]): 2
- MFC [2]: 64 µg/mL
- MFC [3]: 64 µg/mL
- MFC (Mucor circinelloides [4]): 64 µg/mL
- MFC (Rhizopus arrhizus [5]): 64 µg/mL
- MFC (Rhizopus arrhizus [6]): 32 µg/mL
- MFC (Rhizopus arrhizus [7]): 64 µg/mL
- MFC (Rhizopus homothallicus): 64 µg/mL
- MFC (Rhizopus arrhizus [8]): 32 µg/mL
- MFC (Rhizopus arrhizus [9]): 32 µg/mL
- MFC (Rhizopus [10]): 32 µg/mL
- MFC [11]: > 128 µg/mL
- MFC [12]: > 128 µg/mL
- MFC (Mucor circinelloides [13]): > 128 µg/mL
- MFC (Rhizopus arrhizus [14]): > 128 µg/mL
- MFC (Rhizopus arrhizus [15]): > 128 µg/mL
- MFC (Rhizopus arrhizus [16]): > 128 µg/mL
- MFC (Rhizopus arrhizus [17]): > 128 µg/mL
- MFC (Rhizopus arrhizus [18]): > 128 µg/mL
- MFC (Rhizopus [19]): > 128 µg/mL
- inhibition zone (IZ) (Rhizopus arrhizus [20]): 18 mm
- inhibition zone (IZ) (Rhizopus arrhizus [21]): 19 mm
- inhibition (Rhizopus arrhizus [22]): 45%
- Activity (Rhizopus arrhizus [23]): Active
- Activity (Rhizopus arrhizus [24]): Active
- Activity (Rhizopus arrhizus [25]): Active
